PubChem BioAssay
The source made the active and inactive calls.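 How the source made its calls, unless noted: active means viability at or below 30% in both replicate assays; inconclusive means viability at or below 30% in just one of the two assays; inactive means the rest.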

Legend:
[1] = reducers of endogenous Her2 protein level, primary screen, SKBR3 breast tumor cells, AlphaScreen, ATP viability (AID 461;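 active means Her2 level under about 52% in both replicate screens, with viability over 70% of control, limit read from the data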;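 on Her2 level: lower value means less Her2 protein in the cells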;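 on viability: percent of carrier control wells set as 100% viability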); settings: 18-24 h, measured here: SKBR3 viability, ATP luminescence, at 10 µM
[2] = molecular target: Receptor tyrosine-protein kinase erbB-2 (Homo sapiens) (UniProt P04626); test: as above; settings: 18-24 h, at 10 µM, stronger effect = lower value
Chain of Receptor tyrosine-protein kinase erbB-2 (Homo sapiens) (P04626 whole entry, looked up): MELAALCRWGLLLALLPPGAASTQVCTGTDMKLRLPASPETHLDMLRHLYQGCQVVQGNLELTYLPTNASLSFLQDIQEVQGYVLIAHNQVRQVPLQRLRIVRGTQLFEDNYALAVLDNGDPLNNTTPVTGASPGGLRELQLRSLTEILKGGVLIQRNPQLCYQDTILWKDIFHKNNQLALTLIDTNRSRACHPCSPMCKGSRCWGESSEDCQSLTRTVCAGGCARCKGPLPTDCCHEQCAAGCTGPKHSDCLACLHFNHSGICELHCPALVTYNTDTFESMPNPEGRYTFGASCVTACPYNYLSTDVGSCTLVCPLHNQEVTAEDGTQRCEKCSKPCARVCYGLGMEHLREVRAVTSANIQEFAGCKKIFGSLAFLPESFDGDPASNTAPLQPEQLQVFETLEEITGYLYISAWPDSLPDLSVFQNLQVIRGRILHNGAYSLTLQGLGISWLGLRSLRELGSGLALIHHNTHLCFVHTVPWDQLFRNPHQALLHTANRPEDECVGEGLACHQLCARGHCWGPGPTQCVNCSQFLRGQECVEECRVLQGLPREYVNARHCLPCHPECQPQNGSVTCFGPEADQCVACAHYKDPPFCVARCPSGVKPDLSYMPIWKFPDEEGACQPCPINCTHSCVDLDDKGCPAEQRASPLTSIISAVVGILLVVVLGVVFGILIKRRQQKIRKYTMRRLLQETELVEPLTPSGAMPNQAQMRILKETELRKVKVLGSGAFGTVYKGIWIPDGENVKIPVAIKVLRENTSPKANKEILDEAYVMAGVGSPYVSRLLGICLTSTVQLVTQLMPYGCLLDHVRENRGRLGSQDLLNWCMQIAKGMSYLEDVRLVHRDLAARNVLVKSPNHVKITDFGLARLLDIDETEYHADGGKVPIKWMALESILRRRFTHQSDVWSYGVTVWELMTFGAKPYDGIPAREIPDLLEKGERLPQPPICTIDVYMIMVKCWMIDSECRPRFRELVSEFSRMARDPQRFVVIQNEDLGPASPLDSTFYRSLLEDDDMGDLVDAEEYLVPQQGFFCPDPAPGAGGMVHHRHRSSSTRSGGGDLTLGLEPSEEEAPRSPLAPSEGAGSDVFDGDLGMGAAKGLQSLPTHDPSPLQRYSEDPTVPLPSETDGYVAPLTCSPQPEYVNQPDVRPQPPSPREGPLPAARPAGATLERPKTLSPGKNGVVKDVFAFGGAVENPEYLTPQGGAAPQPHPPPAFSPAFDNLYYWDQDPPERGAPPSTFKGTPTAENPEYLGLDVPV

[3] = SK-BR-3 cell growth inhibitors, pilot screen, 24 h, human (AID 572;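 active means viability at or below 10% of carrier control in both of two separate runs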;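 further: compound exposure lasted between 18 and 24 h rather than exactly 24 h; 100% = carrier-treated control wells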); settings: SK-BR-3 viability, CellTiter-Glo luminescence, at 10 µM, stronger effect = lower value
[4] = HUVEC growth inhibition – cell-based, human, primary screen (AID 575); settings: HUVEC proliferation, CellTiter-Glo luminescence, 72 h; at 10 µM; stronger effect = lower value;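 further: 100% = median of untreated cell wells with 0.1% DMSO on each plate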
Summary of the method: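 material = primary HUVEC, no more than 12 passages | input = 1250 cells per well | controls = vehicle and MePR control wells | measured by = CTG luminescence | times = 72 h compound incubation | format = collagen-coated 384-well format | read-out = % viability vs DMSO wells | doses = single 10 µM dose, 0.1% DMSO, from 5x medium stock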

[5] = growth inhibitors of H69AR lung tumor, primary screen, human, duplicate replicates (AID 580;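 active means viability at or under a set limit in both replicates, limit being median viability minus 3 SD, cut at about 48% in these data, passing the limit was not always enough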;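 further: 100% = mean luminescence of untreated wells and 0% = no signal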); settings: H69AR lung tumor cells viability, ATP luminescence, 72 h; at 10 µM; stronger effect = lower value
[6] = reversal of MRP1-mediated doxorubicin resistance, pilot screen, H69AR cells, doxorubicin co-treatment (AID 601;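 active means viability loss from added drug above about 55%, and viability with drug at most 40%, in both replicates, limit read from the data, passing the limit was not always enough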); settings: CellTiter-Glo, 72 h, at 10 µM; for differential viability (reversal): stronger effect = higher value
[7] = 384-well plate pilot, post-Golgi transport modulator project, inhibition of yeast transport mutant growth (AID 636; in the data active means inhibition above about 31%); settings: absorbance 615 nm, about 18 h, stronger effect = higher value
[8] = growth suppression of yeast trafficking mutant, preliminary HTS, modulators of trafficking downstream of Golgi apparatus project, 1536-format plate, OD 615 nm (AID 637; in the data active means inhibition above about 30%); settings: yeast transport mutant growth, absorbance 615 nm, 18 h; stronger effect = higher value
[9] = H69AR cells + 2 uM doxorubicin, measured here: viability with 2 uM doxorubicin, stronger effect = lower value
[10] = H69AR cells, compound alone cytotoxicity

SMILES | viability [1] [%] | Her2 level [2] | viability [3] | viability [4] | viability [5] | differential viability (reversal) ([6]; H69AR cells + 2 uM doxorubicin) | viability [6, 9] [%] | viability [6, 10] [%] | inhibition [7] | inhibition [8]
CCOC(=O)c1[nH]c2ccccc2c1NC(=O)CCN1CCN(C(=O)OCC)CC1 | 110 | 89.5% (inactive) | 110% (inactive) | 81.4% (inactive) | 96.8% (inactive) | 19.1% (inactive) | 77.7 | 96.8 | 1.84% (inactive) | -1.94% (inactive)
CCN(CC)S(=O)(=O)N1CCC(C(=O)NC2CCCc3ccccc32)CC1 (stereo not given) | 78 | 118% (inactive) | 78% (inactive) | 108% (inactive) | 90.5% (inactive) | 4.3% (inactive) | 86.2 | 90.5 | 5.45% (inactive) | -4.26% (inactive)
Cn1c(=O)c2c(nc(SCCCO)n2Cc2ccccc2Cl)n(C)c1=O | 80.5 | 78.5% (inactive) | 80.5% (inactive) | 67.2% (inactive) | 79.3% (inactive) | 51.5% (inactive) | 27.9 | 79.3 | -1.6% (inactive) | 2.62% (inactive)
O=C(CSc1nccn1-c1cccc(Cl)c1)NC1CCCC1 | 95.5 | 86% (inactive) | 95.5% (inactive) | 95.5% (inactive) | 111% (inactive) | 10.3% (inactive) | 101 | 111 | 0.91% (inactive) | 14.1% (inactive)
COc1ccc(OC)c(C(=O)c2coc3ccc(O)c(CN4CCOCC4)c23)c1 | 95.5 | 78% (inactive) | 95.5% (inactive) | 97.8% (inactive) | 90.1% (inactive) | -4.02% (inactive) | 94.1 | 90.1 | -5.07% (inactive) | -8.73% (inactive)
CN(C)S(=O)(=O)Nc1ccc(Br)cc1F | 108 | 82.5% (inactive) | 108% (inactive) | 86.9% (inactive) | 102% (inactive) | 13.6% (inactive) | 88.5 | 102 | -5.2% (inactive) | -8.1% (inactive)
O=C(NCCC1=CCCCC1)C1CC(=O)N(C2CCCCCC2)C1 (stereo not given) | 98 | 110% (inactive) | 98% (inactive) | 104% (inactive) | 99.5% (inactive) | 11% (inactive) | 88.5 | 99.5 | -1.15% (inactive) | -0.67% (inactive)
CCS(=O)(=O)Nc1ccc(C(=O)CC2(O)C(=O)Nc3ccccc32)cc1 (stereo not given) | 105 | 91% (inactive) | 105% (inactive) | 90.3% (inactive) | 89.5% (inactive) | -7.81% (inactive) | 97.3 | 89.5 | -5.87% (inactive) | 2.13% (inactive)
COc1ccc(C2CC(C(F)(F)F)n3ncc(C(=O)NCc4cccnc4)c3N2)cc1OC (stereo not given) | 86.5 | 93% (inactive) | 86.5% (inactive) | 94.2% (inactive) | 91.1% (inactive) | 11.6% (inactive) | 79.5 | 91.1 | -4.47% (inactive) | 2.33% (inactive)
COC(=O)C1=C(C)NC(=O)C1(NC(=O)CN1CCCC1=O)C(F)(F)F (stereo not given) | 116 | 91% (inactive) | 116% (inactive) | 105% (inactive) | 101% (inactive) | 3.15% (inactive) | 98.3 | 101 | -4.34% (inactive) | -6.03% (inactive)
O=C(CCCCC(=O)NCc1cccs1)NCc1cccs1 | 95.5 | 106% (inactive) | 95.5% (inactive) | 99.7% (inactive) | 97.8% (inactive) | 0.77% (inactive) | 97 | 97.8 | 1.2% (inactive) | -7.42% (inactive)
CC1=CCC(C(C)(C)NC(=O)c2ccccc2)C/C1=N\O (stereo not given) | 104 | 98.5% (inactive) | 104% (inactive) | 112% (inactive) | 106% (inactive) | 17.3% (inactive) | 88.6 | 106 | -0.81% (inactive) | 4.44% (inactive)
CN(C)c1ccc(-c2nn3c(-c4ccc(Cl)cc4Cl)nnc3s2)cc1 | 100 | 71% (inactive) | 100% (inactive) | 46.7% (inactive) | 15.1% (active) | -42.6% (inactive) | 57.7 | 15.1 | -6.08% (inactive) | 5.08% (inactive)
O=C(NCC(=O)N(c1ccc2c(c1)OCCO2)C(C(=O)NC1CCCC1)c1ccco1)c1ccco1 (stereo not given) | 92 | 102% (inactive) | 92% (inactive) | 97.2% (inactive) | 92.1% (inactive) | 13.4% (inactive) | 78.7 | 92.1 | -4.53% (inactive) | -9.05% (inactive)
CCOC(=O)CSc1nnc(-c2ccc(S(=O)(=O)N3CCOCC3)cc2)n1-c1ccccc1 | 93 | 83.5% (inactive) | 93% (inactive) | 94.4% (inactive) | 105% (inactive) | 17.4% (inactive) | 87.7 | 105 | -1.97% (inactive) | 1.43% (inactive)
CC/C(O)=C(/C#N)c1nnc2n1CCCCC2 | 100 | 84% (inactive) | 100% (inactive) | 101% (inactive) | 97.4% (inactive) | 10.8% (inactive) | 86.5 | 97.4 | -4.68% (inactive) | -5.71% (inactive)
